Screening results (PubChem BioAssay)
SIRT5 block = inhibitors of human sirtuin-5 desuccinylase | AID 652115 | inhibition, % at 15 µM | Purified SirT5, succinyl-peptide AMC, trypsin-coupled fluorescence | Q9NXA8 | actives 1.1% (n = 330,000); in the data active = inhibition above about 15%; inconclusive = no clear call, values can overlap the other calls
Target sequence (Q9NXA8 whole entry, looked up): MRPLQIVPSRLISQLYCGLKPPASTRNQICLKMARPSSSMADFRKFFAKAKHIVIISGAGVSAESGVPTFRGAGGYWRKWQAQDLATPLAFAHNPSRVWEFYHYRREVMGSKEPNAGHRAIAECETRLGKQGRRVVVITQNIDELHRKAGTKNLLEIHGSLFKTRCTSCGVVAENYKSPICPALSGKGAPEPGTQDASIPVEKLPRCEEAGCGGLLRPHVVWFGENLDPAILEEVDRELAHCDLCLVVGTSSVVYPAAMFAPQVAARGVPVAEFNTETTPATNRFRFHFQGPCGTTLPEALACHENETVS
E-selectin induc = E-selectin induction on HUVECs; P16581; HUVEC E-selectin immunofluorescence imaging; normalized: neutral wells 0, TNF-alpha wells 100; activation, % at 7.58 µM; actives 0.37% (n = 260,000); AID 686992;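 active = mean E-selectin-positive cell signal at least 10% of the positive control, reached in at least 60% of replicates, without over 20% cell loss; inconclusive = no rule given, readout overlaps actives, possibly toxicity-flagged; inactive = the rest, including those meeting only one limit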
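Test system: HUVEC | Signal: Immunofluorescence imaging | Read-out: Percent E-selectin-positive cells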
DENV2 CPE rescue = inhibitors of DENV2 cytopathic effect | DENV2-infected cells, cytopathic effect rescue, plate reader | CPE inhibition, % at 9.99 µM | actives 1.7% (n = 350,000) | AID 651640; in the data active = CPE inhibition above about 20%, passing the limit was not always enough; inconclusive = no clear call, values can overlap the other calls; tested in BHK-21 cells
Hits are given with their value; . = inactive; ? = inconclusive; / = no result shown; ! = not active in a repeat. Only some compounds are listed: those with a hit (about 2.9% of all), similar ones and a draw of the others.

SMILES | SIRT5 block | E-selectin induc | DENV2 CPE rescue
Cc1cccc(OCC(=O)Nc2ccc(C(=O)c3ccc(C(=O)O)cc3)cc2)c1 | . | / | .
C[C@H](O)C#Cc1ccc2c(c1)O[C@H](CN(C)C(=O)CC1CC1)[C@@H](C)CN([C@@H](C)CO)S2(=O)=O | . | . | .
Cc1cc(C)n(-c2ncc(C#N)cn2)n1 | . | / | .
COc1cccc(C(O)c2nc(-c3cc(F)cc(F)c3)cs2)c1 (centres undefined) | . | . | 30
Nc1ncnc2c1ncn2[C@@H]1O[C@H](C(=O)N[C@@H](CCc2ccccc2)C(=O)O)[C@@H](O)[C@H]1O | . | . | 28
CCOc1ccc(NC(=O)c2ccccc2SC)cc1 | . | . | .
Cc1ccc2c(c1)nnn2C1CCN(CC(=O)NNC(=O)c2ccco2)CC1 | . | / | .
Cc1noc(C)c1COc1ccccc1C(=O)N1CCN(S(=O)(=O)c2ccccc2C#N)CC1 | . | . | .
O=C(C[C@@H]1CC[C@H]2[C@@H](COC[C@@H](O)CN2Cc2ccc3c(c2)OCO3)O1)N1CCOCC1 | . | . | 29.8
CC1(c2ccc3c(c2)OCO3)NC(=O)N(CC(=O)Nc2ccccc2)C1=O (centres undefined) | . | . | .
CCC(=O)N1CCCCN2[C@@H](CO)[C@H](c3ccc(-c4cccc(C#N)c4)cc3)[C@@H]2C1 | . | . | .
O=C(NCCCSc1ccccc1)c1cnc(Cl)c(Cl)c1 | . | . | .
O=C(Cn1c(=O)c2cccn2c2cccnc21)N1CCN(c2ccccc2F)CC1 | . | / | .
CCn1nc(C)c(/C=C/C(=O)Nc2ccc(C)cc2C)c1C | 37 | / | 89
COc1cc(-c2cc[n+](C)cc2)ccc1O | / | . | ?
C[C@H](CO)N1C[C@H](C)[C@@H](CN(C)S(=O)(=O)c2cccs2)Oc2ccc(NC(=O)Nc3ccc(F)cc3)cc2C1=O | . | . | .
C[C@@H]1CN([C@@H](C)CO)S(=O)(=O)c2ccc(C#CC3CCCCC3)cc2O[C@H]1CN(C)Cc1cccnc1 | . | . | .
C[C@@H]1CN([C@@H](C)CO)C(=O)Cc2cc(NC(=O)c3ccncc3)ccc2O[C@@H]1CN(C)C(=O)Nc1ccc(F)cc1 | / | . | /
CC(C)CNC(=O)C1(C)CCCN1C(=O)c1cncc(Br)c1 (centres undefined) | / | . | 26
O=S(=O)(c1ccc(F)cc1)N1CCCCN2[C@H](CO)[C@H](c3ccc(C#CC4CCCC4)cc3)[C@H]2C1 | 22 | / | .
CN(C)CC(=O)N[C@H]1CC[C@H](CCn2cc(C3CCCCC3)nn2)O[C@@H]1CO | . | . | .
COc1c(O)c(O)c2oc(-c3ccccc3)cc(=O)c2c1OC | . | / | .
CO[C@H]1CN(C)C(=O)c2ccc(NC(=O)C3CCOCC3)cc2OC[C@H](C)N(C)C[C@H]1C | / | . | /
C[C@H](CO)N1C[C@H](C)[C@@H](CN(C)Cc2ccc(C(=O)O)cc2)Oc2ccc(NC(=O)NC3CCCCC3)cc2C1=O | . | . | 45
COc1cccc(CN2[C@@H]3CN(C(=O)c4ccncc4)c4ccccc4[C@@H]3[C@@H]2CO)c1 | . | . | 21
SMILES | SIRT5 block | E-selectin induc | DENV2 CPE rescue
COc1cccc(S(=O)(=O)NCC(=O)Nc2ccc(C(C)(C)C)cc2)c1 | . | / | ?
COc1ccc(NC(=O)Nc2cccc3c2O[C@H](CN(C)C(=O)NC2CCCCC2)[C@H](C)CN([C@H](C)CO)C3=O)cc1 | . | 32.0 | .
C[C@@H]1CCCCO[C@H](CN(C)C(=O)Nc2ccc(F)cc2)[C@@H](C)CN([C@H](C)CO)C(=O)c2cc(NS(=O)(=O)c3ccccc3)ccc2O1 | . | . | .
C[C@@H]1CN([C@@H](C)CO)C(=O)c2cc(NS(=O)(=O)c3ccc(Cl)cc3)ccc2O[C@H]1CN(C)Cc1ccc(Oc2ccccc2)cc1 | 17 | . | .
C[C@@H]1CN([C@H](C)CO)C(=O)c2cc(NC(=O)CCCN(C)C)ccc2O[C@@H]1CN(C)Cc1ccccc1 | . | . | .
O=C1c2cc([N+](=O)[O-])ccc2-c2ncccc21 | . | / | 51
OCCN1CCN(c2nc(-c3ccccc3)c3cc(Br)ccc3n2)CC1 | . | . | .
CSc1nc(N)nc2c1ncn2CC(=O)NCC1CCCO1 (centres undefined) | 31 | . | .
C[C@H](CO)N1C[C@H](C)[C@@H](CN(C)CC2CCCCC2)Oc2c(NC(=O)Nc3ccc(F)cc3)cccc2C1=O | / | . | /
C[C@@H]1CN([C@H](C)CO)C(=O)Cc2cc(NC(=O)Nc3ccc(C(F)(F)F)cc3)ccc2O[C@@H]1CN(C)Cc1ccc(C(=O)Nc2ccccc2N)cc1 | . | . | .
C[C@H]1CN([C@@H](C)CO)C(=O)c2cccc(NC(=O)Nc3ccc(F)cc3)c2O[C@H]1CN(C)CC1CCCCC1 | . | 33.7 | .
CC(C)c1ccc(Oc2cccc3c2S(=O)(=O)N([C@H](C)c2ccccc2)C[C@@H](COCc2ccccc2)O3)cc1 | / | . | .
CCN1[C@H](C(=O)NCCc2cn(C)cn2)[C@@H](CO)[C@@H]2Cn3c(ccc(-c4ccccc4)c3=O)[C@@H]21 | . | . | .
C[C@@H]1CN([C@@H](C)CO)C(=O)c2cccc(NC(=O)c3nc4ccccc4s3)c2O[C@@H]1CN(C)Cc1ccccc1 | . | . | .
CC(=O)c1cccc(N(C(=O)CNC(=O)c2ccco2)C(C(=O)NC2CCCC2)c2ccc(C)o2)c1 (centres undefined) | . | / | .
O=C(C[C@@H]1CC[C@@H](NC(=O)NC2CCCCC2)[C@@H](CO)O1)NCc1ccc(F)cc1 | . | . | 39
CCN(CC)C(=O)C(Oc1ccc(C)nc1[N+](=O)[O-])c1ccccc1 (centres undefined) | . | / | .
COc1ccc(S(=O)(=O)N2CCCCCC2)cc1C(=O)N(C)Cc1ccc(F)cc1 | . | . | .
C[C@H]1CN([C@@H](C)CO)C(=O)Cc2cc(NC(=O)Nc3ccc(F)cc3)ccc2O[C@H]1CN(C)Cc1ccc(-c2ccccc2)cc1 | . | . | 50
C[C@@H]1CN([C@@H](C)CO)C(=O)Cc2cc(NC(=O)Nc3cccc4ccccc34)ccc2O[C@@H]1CN(C)C(=O)NC1CCCCC1 | / | . | .
COc1cc(-c2noc(CCC(=O)NC3CCCCC3)n2)cc(OC)c1OC | . | . | .
COc1ccc(/C=C/C(=O)Nc2ccccc2C(=O)NCC(c2ccc(OC)cc2)N(C)C)cc1 (centres undefined) | . | / | .
COc1ccc(C(=O)N(Cc2ccccc2)c2cccc(C)c2)cc1 | . | . | .
CCC(=O)Nc1ccc2c(c1)C(=O)N(C)C[C@@H](OC)[C@H](C)CN(C(=O)c1ccccn1)[C@H](C)CO2 | . | . | 43
CCn1c(=O)c([N+](=O)[O-])c(NCCN(C)C)c2ccccc21 | . | / | .
C[C@H](CO)N1C[C@H](C)[C@H](CN(C)Cc2ccc(C(F)(F)F)cc2)Oc2ccc(NS(=O)(=O)c3ccccc3)cc2CC1=O | . | . | .
O=C(CCn1nc(-c2ccccc2)ccc1=O)NCCCN1CCCCCC1 | . | / | .
